Data set [1] in a line: folding enthalpy; higher = less favourable; fluorescence melt of hairpins on a sequencing array, two-state fit. The settings on record: sodium 0.088 M. The method, boiled down: (§1)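 To match UV melts, fitted temperatures were raised by 9.35 °C. These fits were bootstrapped two-state models that gave melting temperature and folding enthalpy, combined by inverse variance over four replicates. The input was normalised Cy3 fluorescence of library hairpins with annealed Cy3 and quencher oligos on a sequenced MiSeq flow cell, imaged in 50 mM Na-HEPES pH 8.0, 25 mM NaCl in 2.5 °C steps up to 60 °C.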

A short description of data set [2]: melting temperature; fluorescence melt of hairpins on a sequencing array, two-state fit, raised by 9.35 °C to match UV melts. The settings on record: sodium 0.088 M. The method, boiled down: as §1

As for GATCCCACCAGGGATC ((((((....)))))), in data set [1], the folding enthalpy was -41.8 kcal/mol. The Tm in data set [2] is 61.4 °C.
In the case of GATCGGTGGCCCGATC ((((((....)))))), the folding enthalpy in data set [1] is -37.6 kcal/mol. In data set [2], the Tm is 57.1 °C.
Take GATCCATTATTGGATC ((((((....)))))): the folding enthalpy in data set [1] was -37.1 kcal/mol. Besides, the Tm in data set [2] was 52.7 °C.
Take GGCCGCCGAAAGGCTGCC (((.(((....))).))): the folding enthalpy in data set [1] is -30.7 kcal/mol. Also, the Tm in data set [2] worked out at 65.5 °C.
The matching figures for GGGTACGAAAGTAATCCC ((((((....)))..))): -20.7 kcal/mol and 39 °C.
On to GACGCTGGAAACAGTGTC (((.(((....))).))), for which the folding enthalpy in data set [1] is -42 kcal/mol. In addition, in data set [2], the Tm is 53.5 °C.
The matching figures for GCTTCCGAAAGGACAAGC ((((((....)))..))): -24.2 kcal/mol and 38.5 °C.
The matching figures for GCGACGCGAAAGCGAAGC ((..(((....)))..)): -36.5 kcal/mol and 66.2 °C.
Consider GATCGCCGAAAGGCCATC (((.(((....))).))), for which the folding enthalpy in data set [1] was -14.5 kcal/mol. In addition, the Tm in data set [2] turned out to be 38.6 °C.
Turning to GGCAGAGGAAACTCTGTC (.(((((....))))).), the folding enthalpy in data set [1] is -30.7 kcal/mol. Further, in data set [2], the Tm was 49.7 °C.
The matching figures for GGTGAAGGAAACTTCATC (.(((((....))))).): -25.3 kcal/mol and 42.1 °C.
With GCTGCGCGAAAGCGGGGC ((..(((....)))..)), in data set [1], the folding enthalpy is -26.9 kcal/mol. For the same sequence, the Tm in data set [2] came out at 63.1 °C.
The matching figures for GCGAGGGGAAACCCTTGC ((.((((....)))).)): -35.8 kcal/mol and 55.6 °C.
The matching figures for GCCGTACGAAAGTAGGC (((.(((....)))))): -33.6 kcal/mol and 67.4 °C.
As for GTCGGTCGAAAGACGAC (((.(((....)))))), the folding enthalpy in data set [1] is -29.2 kcal/mol. In addition, in data set [2], the Tm was 55.1 °C.
GAATGGGCGAAAGCCTTC (((..(((....)))))): in data set [1], the folding enthalpy is -6.79 kcal/mol. For the same sequence, the Tm in data set [2] worked out at 32 °C.
The matching figures for GTTCTCGAAAGAGAAAAC ((((((....)))..))): -14 kcal/mol and 32.6 °C.
The matching figures for GGTTCCGAAAGGATCACC ((((((....)))..))): -14.7 kcal/mol and 33.1 °C.
In the case of GCCGGCGAAAGCCGAGGC ((((((....)))..))), the folding enthalpy in data set [1] was -13.4 kcal/mol. Besides, in data set [2], the Tm is 63.1 °C.
As for GCCAGGCGAAAGCGTAGC ((.(.((....)).).)), the folding enthalpy in data set [1] was -7.64 kcal/mol. Moreover, the Tm in data set [2] stood at 38.9 °C.
The matching figures for GGTCGCGAAAGCGTTACC ((((((....)))..))): -14.6 kcal/mol and 41.4 °C.
The matching figures for GCTTGAGAAATCAAGC ((((((....)))))): -35.3 kcal/mol and 55.8 °C.
The matching figures for GACTACGGAAACGTGGTC (((.(((....))).))): -42.8 kcal/mol and 52 °C.
As to GATCTCCGCAGAGATC ((((((....)))))), the folding enthalpy in data set [1] is -34.6 kcal/mol. Further, the Tm in data set [2] amounted to 57.8 °C.
The matching figures for GATCATACCGATGATC ((((((....)))))): -35.7 kcal/mol and 46.9 °C.
For the sequence CGCACTCGGAAACGAGCG (((..(((....)))))), in data set [1], the folding enthalpy was -14.1 kcal/mol. Also, the Tm in data set [2] was found to be 39.9 °C.
The matching figures for GGAACCGAAAGGTACTCC ((((((....)))..))): -12.6 kcal/mol and 33.3 °C.
Turning to GATCAACTGATTGATC ((((((....)))))), in data set [1], the folding enthalpy is -32.3 kcal/mol. Further, in data set [2], the Tm came to 42.7 °C.
Consider GAAGCCGAAAGGCTGTTC ((((((....)))..))), for which the folding enthalpy in data set [1] is -10.4 kcal/mol. For the same sequence, in data set [2], the Tm was found to be 47.4 °C.
Take GCAGGGCGAAAGCTGTGC (((..((....))..))): the folding enthalpy in data set [1] was -21.7 kcal/mol. Also, the Tm in data set [2] turned out to be 52.2 °C.
Turning to GATCTGTGACAGATC ((((((...)))))), in data set [1], the folding enthalpy is -31.5 kcal/mol. In addition, the Tm in data set [2] was found to be 48.8 °C.
The matching figures for GATTGCCGAAAGGCATC (((.(((....)))))): -10.3 kcal/mol and 44.6 °C.
The matching figures for GTACCCGAAAGGGGATAC ((((((....)))..))): -11.9 kcal/mol and 41.9 °C.
The matching figures for GATCGGCGAAAGCCAATC (((.(((....))).))): -17.1 kcal/mol and 43.7 °C.
Consider GATCCAGCACTGGATC ((((((....)))))), for which the folding enthalpy in data set [1] is -37.6 kcal/mol. Further, in data set [2], the Tm was 56 °C.
For GCTGTGCGAAAGCAGGGC ((..(((....)))..)), in data set [1], the folding enthalpy was -21.1 kcal/mol. Also, in data set [2], the Tm was determined as 50.3 °C.
The matching figures for CGCGGAAAAATCCGCG ((((((....)))))): -38.1 kcal/mol and 58.9 °C.
